Test results reported in ChEMBL document CHEMBL4368872, “Synthesis and anticonvulsant activity of phenoxyacetyl derivatives of amines, including aminoalkanols and amino acids” (Medchemcomm, 2018).
The source made the active and inactive calls. The rule behind the calls is not given here.

What was measured:
[1] = test system: Mus musculus; assay: Anticonvulsant activity in CF-1 mouse model of maximal electroshock-induced seizure assessed as suppression of tonic hind limb extension at 30 mg/kg, ip measured at 4 hrs post dose; format: functional, organism-based
In short: (§1)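 Mice dosed i.p. and given maximal electroshock at 50 mA. Read-out is protection, reported as number protected / number tested at 0.25, 0.5, 1 and 4 h after dosing.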

[2] = Neurotoxicity in Sprague-Dawley rat at 30 mg/kg, po measured after 2 hrs by rotarod test; format: toxicity, organism-based; conditions: in vivo
In short: (§2)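 Rat neurotoxicity after i.p. or p.o. dosing was scored as animals impaired / animals tested at each time point. For p.o. dosing, TD50 was obtained by probit analysis.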

[3] = Mutagenicity in Salmonella typhimurium TA100 assessed as mutagenicity index at 50 to 500 ug/plate preincubated for 30 mins followed by top agar addition and measured after 48 hrs in absence of liver S9 fraction by Ames test; format: toxicity; conditions: salmonella enterica subsp. enterica serovar typhimurium, s9, 48 h
In short: (§3)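 Ames plate incorporation in S. typhimurium TA100 or TA1535, with or without S9. Overnight culture, compound in DMSO (50–500 µg per plate) and buffer or S9 mix preincubated 30 min at 37 °C, then top agar on glucose minimal agar. Incubated 48 h at 37 °C, revertants counted in triplicate. Vehicle negative control; NaN3 (−S9) and 2AA (+S9) positive controls. MI = revertants with compound / negative-control revertants; MI ≥ 2 with dose-response counts as positive.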

[4] = test system: Salmonella typhimurium; assay: Antimutagenic activity against Salmonella typhimurium TA100 assessed as inhibition of NaN3-induced mutation at 50 ug/plate preincubated for 30 mins followed by top agar addition and measured after 48 hrs in presence of liver S9 fraction by Ames test relative to control; format: organism-based; conditions: salmonella enterica subsp. enterica serovar typhimurium, s9, 48 h
[5] = test system: Mus musculus; assay: Anticonvulsant activity in CF-1 mouse model of maximal electroshock-induced seizure assessed as suppression of tonic hind limb extension at 100 mg/kg, ip measured at 4 hrs post dose; format: functional, organism-based; in short: as §1
[6] = Half life in rat liver microsomes at 20 uM preincubated for 15 mins followed by NADPH generating system addition and measured by LC-MS/MS analysis; format: ADME, Microsome
In short: (§4)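 Test compound at 20 µM preincubated 15 min with male rat liver microsomes (0.4 mg ml⁻¹) in 100 mM potassium phosphate, pH 7.4. Started with NADP⁺ (3.4 mM), glucose 6-phosphate (7.7 mM) and G6PDH (0.6 U ml⁻¹). Run 5–60 min at 37 °C in duplicate, stopped with cold perchloric acid plus internal standard, supernatant analysed by LC-MS/MS. Half-life and Cl_int derived by literature methods.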

[7] = test system: Mus musculus; assay: Anticonvulsant activity in CF-1 mouse model of subcutaneous pentylenetetrazole-induced seizure assessed as reduction in convulsions at 100 mg/kg, ip measured at 0.5 hrs post dose; format: functional, organism-based
In short: (§5)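 Mice dosed i.p., then given pentylenetetrazole 85 mg/kg in 0.9% NaCl s.c. into the posterior midline of the neck. Seizures watched for at least 30 min. Scored as protected / tested at 0.5 and 4 h.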

[8] = test system: Mus musculus; assay: Anticonvulsant activity in CF-1 mouse model of subcutaneous pentylenetetrazole-induced seizure assessed as reduction in convulsions at 300 mg/kg, ip measured at 0.5 hrs post dose; format: functional, organism-based; in short: as §5
[9] = test system: Mus musculus; assay: Anticonvulsant activity in CF-1 mouse model of maximal electroshock-induced seizure assessed as suppression of tonic hind limb extension at 30 mg/kg, ip measured at 0.5 hrs post dose; format: functional, organism-based; in short: as §1
[10] = test system: Salmonella typhimurium; assay: Antimutagenic activity against Salmonella typhimurium TA1535 assessed as inhibition of NaN3-induced mutation at 500 ug/plate preincubated for 30 mins followed by top agar addition and measured after 48 hrs in presence of liver S9 fraction by Ames test relative to control; format: organism-based; conditions: salmonella enterica subsp. enterica serovar typhimurium, s9, 48 h
[11] = test system: Salmonella typhimurium; assay: Antimutagenic activity against Salmonella typhimurium TA1535 assessed as inhibition of NaN3-induced mutation at 250 ug/plate preincubated for 30 mins followed by top agar addition and measured after 48 hrs in presence of liver S9 fraction by Ames test relative to control; format: organism-based; conditions: salmonella enterica subsp. enterica serovar typhimurium, s9, 48 h
[12] = Neurotoxicity in CF-1 mouse at 30 mg/kg, ip measured after 4 hrs by rotarod test; format: toxicity, organism-based; conditions: in vivo
In short: (§6)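 Mice dosed i.p. were placed on a 1 in. knurled rod turning at 6 rpm. Toxicity was scored as failure to keep balance for at least 1 min, i.e. falling off three or more times. Results are reported as animals showing toxicity / animals tested at each time point.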

[13] = test system: Rattus norvegicus; assay: Anticonvulsant activity in Sprague-Dawley rat model of maximal electroshock-induced seizure assessed as suppression of tonic hind limb extension at 30 mg/kg, po measured at 2 hrs post dose; format: functional, organism-based
In short: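 Rats given 30 mg/kg p.o. and tested by maximal electroshock at 150 mA. Scored as number protected / number tested (4 per group) at 0.25, 0.5, 1, 2 and 4 h after dosing.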

[14] = Neurotoxicity in CF-1 mouse at 100 mg/kg, ip measured after 0.5 hrs by rotarod test; format: toxicity, organism-based; conditions: in vivo; in short: as §6
[15] = test system: Salmonella typhimurium; assay: Antimutagenic activity against Salmonella typhimurium TA1535 assessed as inhibition of NaN3-induced mutation at 50 ug/plate preincubated for 30 mins followed by top agar addition and measured after 48 hrs in presence of liver S9 fraction by Ames test relative to control; format: organism-based; conditions: salmonella enterica subsp. enterica serovar typhimurium, s9, 48 h
[16] = test system: Salmonella typhimurium; assay: Antimutagenic activity against Salmonella typhimurium TA100 assessed as inhibition of NaN3-induced mutation at 500 ug/plate preincubated for 30 mins followed by top agar addition and measured after 48 hrs in presence of liver S9 fraction by Ames test relative to control; format: organism-based; conditions: salmonella enterica subsp. enterica serovar typhimurium, s9, 48 h
[17] = Neurotoxicity in Sprague-Dawley rat at 100 mg/kg, ip measured after 0.5 hrs by rotarod test; format: toxicity, organism-based; conditions: in vivo; in short: as §2
[18] = Retention time of the compound in rat liver microsomes by LC-MS/MS analysis; format: ADME, Microsome
[19] = Neurotoxicity in Sprague-Dawley rat at 30 mg/kg, po measured after 1 hr by rotarod test; format: toxicity, organism-based; conditions: in vivo; in short: as §2
[20] = Neurotoxicity in CF-1 mouse at 100 mg/kg, ip measured after 4 hrs by rotarod test; format: toxicity, organism-based; conditions: in vivo; in short: as §6
[21] = test system: Mus musculus; assay: Anticonvulsant activity in CF-1 mouse model of maximal electroshock-induced seizure assessed as suppression of tonic hind limb extension at 300 mg/kg, ip measured at 4 hrs post dose; format: functional, organism-based; in short: as §1
[22] = Mutagenicity in Salmonella typhimurium TA100 assessed as mutagenicity index at 50 to 500 ug/plate preincubated for 30 mins followed by top agar addition and measured after 48 hrs in presence of liver S9 fraction by Ames test; format: toxicity, subcellular; conditions: salmonella enterica subsp. enterica serovar typhimurium, s9, 48 h; in short: as §3
[23] = Intrinsic clearance in rat liver microsomes at 20 uM preincubated for 15 mins followed by NADPH generating system addition and measured after 5 to 60 mins by LC-MS/MS analysis; format: ADME, Microsome; conditions: read-out: CLH; in short: as §4
[24] = Neurotoxicity in CF-1 mouse at 100 mg/kg, ip measured after 1 hr by rotarod test; format: toxicity, organism-based; conditions: in vivo; in short: as §6
[25] = test system: Mus musculus; assay: Anticonvulsant activity in CF-1 mouse model of subcutaneous pentylenetetrazole-induced seizure assessed as reduction in convulsions at 300 mg/kg, ip measured at 4 hrs post dose; format: functional, organism-based; in short: as §5
[26] = test system: Salmonella typhimurium; assay: Antimutagenic activity against Salmonella typhimurium TA1535 assessed as inhibition of NaN3-induced mutation at 100 ug/plate preincubated for 30 mins followed by top agar addition and measured after 48 hrs in presence of liver S9 fraction by Ames test relative to control; format: organism-based; conditions: salmonella enterica subsp. enterica serovar typhimurium, s9, 48 h
[27] = Neurotoxicity in Sprague-Dawley rat at 30 mg/kg, po measured after 4 hrs by rotarod test; format: toxicity, organism-based; conditions: in vivo; in short: as §2

| Compound | Activity [1] | Activity [2] | Activity index [3] | inhibition (INH) [4] [%] | Activity [5] | half-life at 20 µM [6] [h] | Activity [7] | Activity [8] | Activity [9] | inhibition (INH) [10] [%] | inhibition (INH) [11] [%] | Activity [12] | Activity [13] | Activity [14] | inhibition (INH) [15] [%] | inhibition (INH) [16] [%] | Activity [17] | Retention_time [18] [min] | Activity [19] | Activity [20] | other results |
| --- | --- | --- | --- | --- | --- | --- | --- | --- | --- | --- | --- | --- | --- | --- | --- | --- | --- | --- | --- | --- | --- |
| CCC(O)CNC(=O)COc1c(C)cccc1C (centres undefined) | inactive | Non-Toxic | 0.7 to 1.7 | 21 | inactive | 0.507 | inactive | inactive | inactive | 27 | 56 | Non-Toxic | inactive | Non-Toxic | 42 | 47 | Toxic | 5.15 | Non-Toxic | Non-Toxic | Activity [21]: inactive; Activity index [22]: 0.7 to 1.7; microsomal CLint at 20 µM [23]: 57 µL/min/mg; Activity [24]: Non-Toxic; Activity [25]: inactive; inhibition (INH) [26]: 51%; Activity [27]: Non-Toxic |
| Cc1cccc(C)c1OCC(=O)N[C@H](C)CO | inactive | Non-Toxic | 0.7 to 1.7 | 57 | inactive | 3.04 | inactive | inactive | inactive | 31 | 47 | Non-Toxic | inactive | Non-Toxic | 29 | 40 | Non-Toxic | 4.73 | Non-Toxic | Non-Toxic | Activity [21]: inactive; Activity index [22]: 0.7 to 1.7; microsomal CLint at 20 µM [23]: 9.5 µL/min/mg; Activity [24]: Non-Toxic; Activity [25]: inactive; inhibition (INH) [26]: 43%; Activity [27]: Non-Toxic |
